ZTA DNA inh: ZTA (EBV) inhibition in EBNA-1 counter-screen | ZTA-DNA binding, fluorescence polarization | inhibition, % at 11 µM | 320,000 compounds, 0.15% hits | AID 2234; in the data active means inhibition above about 33%
Target sequence (P03206 whole entry, looked up): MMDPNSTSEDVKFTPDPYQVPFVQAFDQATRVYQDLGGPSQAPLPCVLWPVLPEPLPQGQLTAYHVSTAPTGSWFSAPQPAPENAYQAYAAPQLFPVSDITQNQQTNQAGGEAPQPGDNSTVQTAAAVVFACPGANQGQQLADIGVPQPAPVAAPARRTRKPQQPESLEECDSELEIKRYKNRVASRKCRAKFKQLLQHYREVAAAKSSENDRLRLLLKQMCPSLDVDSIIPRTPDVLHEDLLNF
PP1 counter: PP1-alpha phosphatase inhibitors, primary screen, counter-screen for PP5 inhibitor project, biochemical, fluorescence, OMFP substrate, single point. purified PP1alpha. inhibition, % at 6.7 µM. 320,000 compounds, 0.9% hits;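 active means inhibition above the mean inhibition of all tested compounds plus 3 SD, computed separately for each screening campaign, cut at about 15% in these data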
Target sequence (P62136 whole entry, looked up): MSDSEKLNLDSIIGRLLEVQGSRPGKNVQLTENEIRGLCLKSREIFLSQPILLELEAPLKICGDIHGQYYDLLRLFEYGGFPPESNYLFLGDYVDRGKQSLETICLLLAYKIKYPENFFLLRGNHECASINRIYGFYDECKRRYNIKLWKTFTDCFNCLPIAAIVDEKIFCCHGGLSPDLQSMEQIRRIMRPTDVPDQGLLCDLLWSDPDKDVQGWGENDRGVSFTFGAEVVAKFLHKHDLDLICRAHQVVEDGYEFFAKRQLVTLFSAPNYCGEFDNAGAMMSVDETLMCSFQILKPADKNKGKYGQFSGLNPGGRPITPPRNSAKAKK
EBNA-1 inhibitor: EBNA-1 DNA-binding inhibitors, primary screen, biochemical, fluorescence polarization; inhibition, % at 14.8 µM; 300,000 compounds, 0.34% hits; AID 1950, 2009; in the data active means inhibition above about 28%
HCV NS3 hel inh: inhibitors of HCV NS3 helicase, primary screen, biochemical, Cy5 molecular beacon fluorescence; NS3 helicase DNA unwinding; inhibition, % at 10.9 µM; 290,000 compounds, 0.56% hits;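 active means inhibition above the mean of all tested compounds plus 3 SD, set per campaign, cut at about 35% in these data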;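 further: 0% = DMSO wells and 100% = thioflavine S control wells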
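System: Hepatitis C virus NS3 helicase domain fragment enzyme | Reagent: Annealed dual-labelled DNA beacon duplex, ATP-started | Compound dosing: 10.9 µM single point, 0.8% DMSO | Incubation: 1 h reaction at 25 °C, ATP-initiated | Technique: Cy5 fluorescence | Evaluation: Percent inhibition from t60/t0 fluorescence ratio | Benchmarks: Low DMSO, high thioflavine S at 110 µM | Replication: Singlicate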
HCV core dimer: inhibitors of HCV core protein dimerization, primary screen, biochemical, TR-FRET, high-throughput; inhibition, % at 5 µM; TR-FRET GST/Flag-core106 dimerization, 1536-well; 300,000 compounds, 0.33% hits;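 active means inhibition above the mean of all tested compounds plus 3 SD, set per screening campaign, cut at about 45% in these data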
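Material: GST/Flag-tagged HCV core106 proteins. Incubation: 4 h, 22.5 °C incubation. Read-out basis: inhibition (%) from 671 over 617 nm ratio. Measured by: TR-FRET, excitation 340 nm, emission 617 and 671 nm.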
PP1 inh confirm: PP1 phosphatase inhibitors, confirmation, biochemical, fluorescence, OMFP substrate, triplicate; inhibition, % at 6.7 µM; AID 2358, 2010; shares compounds with PP1 counter; 1,900 compounds, 52% hits; purified PP1alpha;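 active means mean PP1 inhibition above a set limit taken from the earlier primary screen, cut at about 15% in these data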
PP5 counter: PP5 phosphatase inhibition by PP1 hits, confirmation, counter-screen for PP1 inhibitor project, biochemical, fluorescence, triplicate | purified PP5c, OMFP fluorescence | 1,900 compounds, 4% hits | shares compounds with PP1 counter | AID 2360, 2010 | inhibition, % at 6.7 µM;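 active means mean PP5 inhibition over triplicate wells above about 9.5% taken from the earlier PP1 screen, limit read from the data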
Active calls of the source: *; x = no result given. The list is not random: actives were taken first. Their share in the collection is about 1.9%.

SMILES | ZTA DNA inh | PP1 counter | EBNA-1 inhibitor | HCV NS3 hel inh | HCV core dimer | PP1 inh confirm | PP5 counter
CCn1cc(C(=O)NCc2ccc(OC)cc2)c(=O)c2ccc(C)nc21 | 9 | 2 | -1 | -9 | 0 | x | x
COc1ccc(CC(=O)NNS(=O)(=O)c2ccc([N+](=O)[O-])cc2)cc1OC | -11 | 0 | -7 | -2 | -6 | x | x
C/C(=N\NC(=O)COc1ccc(C)cc1C(C)C)c1ccc(-n2ccnc2)cc1 | 1 | 18* | -18 | 2 | 11 | 17* | 0
COc1cccc(-c2c(NC(=O)c3ccco3)oc3ccccc3c2=O)c1 | -9 | -3 | 4 | 12 | -6 | x | x
COc1ccc2oc(=O)c(C(=O)NCc3ccccc3)cc2c1 | 14 | -2 | 9 | 1 | -1 | x | x
CCCOc1cccc(C2C(C(=O)c3ccc(C)o3)=C(O)C(=O)N2c2nc(C)c(C(C)=O)s2)c1 (stereo not given) | -12 | 25* | 14 | 18 | -31 | 32* | 3
CCN(CC)CCN(CC(=O)Nc1c(C)cc(C)cc1C)C(=O)c1ccccc1 | 17 | 2 | 7 | -6 | 2 | x | x
COc1ccc(-c2cn(Cc3ccc4ccccc4c3)nn2)cc1 | -13 | -1 | 5 | -15 | -6 | x | x
CCOC(=O)N1CCN(S(=O)(=O)c2ccc(C(=O)NNc3nc4cc(C)cc(C)c4s3)cc2)CC1 | -6 | 19* | 6 | -6 | -3 | 26* | 1
Cc1[nH]c2c([N+](=O)[O-])cccc2c1C | 10 | -2 | -4 | 15 | -1 | x | x
COc1cc(C(=O)OCC(=O)N2CC(C)OC(C)C2)cc(OC)c1OC (stereo not given) | 1 | -2 | -19 | 1 | -1 | x | x
CCOc1ccc(NC(=NCc2ccc3c(c2)OCO3)SC2CC(=O)N(c3ccc(OCC)cc3)C2=O)cc1 (stereo not given) | 5 | -2 | 17 | -5 | 3 | x | x
CCc1cc2c(=O)c(-c3nc(C)cs3)coc2cc1O | 10 | 20* | 13 | -6 | 1 | 12 | -4
CC(C)(C)C(=O)N1N=C(c2ccc(NS(C)(=O)=O)cc2)CC1c1cccs1 (stereo not given) | -12 | 23* | 0 | -18 | -4 | -1 | -2
Cc1ccc(C)c(N2CCN(C(=O)CCS(=O)(=O)c3ccc4c(c3)CCN4C(=O)C3CC3)CC2)c1 | -7 | 10 | 0 | -12 | 14 | x | x
CCC(=O)Nc1ccc(Cl)c(NC(=O)c2c(OC)cccc2OC)c1 | -20 | -1 | 3 | 9 | -3 | x | x
CCN1CCN(Cc2ccc(NC(=O)c3cc(NC(=O)c4cncc(-c5cccs5)c4)cc(OC)c3)cc2C(F)(F)F)CC1 | -8 | 19* | -2 | -76 | -22 | -23 | 0
Cc1ccc(N(CCC#N)C(=O)COC(=O)C2CCN(S(=O)(=O)c3ccc(C)c(C)c3)CC2)cc1 | 0 | -6 | -3 | x | 7 | x | x
COc1ccc(CC(=O)Nc2c3c(nn2-c2ccccc2C)CS(=O)C3)cc1 (stereo not given) | -3 | 22* | 0 | -2 | -2 | 1 | -1
O=C(Cc1ccc(Cl)cc1)Nc1ccc(-c2cc3ccccc3oc2=O)c(Cl)c1 | -15 | 23* | 0 | 16 | 17 | 24* | 3
CCc1nnc(NC(=O)CSc2nnc3ncccn23)s1 | -1 | -1 | 5 | 3 | -3 | x | x
COc1ccc(CCN2C(=S)N(C)C(=O)C2CC(=O)Nc2ccc(F)cc2)cc1 (stereo not given) | -6 | 6 | -8 | -8 | -9 | x | x
CCN(c1ccccc1)S(=O)(=O)c1ccc(C(=O)Nc2nnc(CSC)o2)cc1 | -33 | 38* | 1 | 7 | -4 | 28* | 2
CC(Oc1ccccc1)C(=O)N=C1SC2CS(=O)(=O)CC2N1Cc1ccccc1 (stereo not given) | -14 | -6 | -12 | 6 | 1 | x | x
CC(C)c1ccc2c(c1)C(N1CCNCC1)Cc1ccc(F)cc1S2 (stereo not given) | -1 | 19* | 1 | x | -8 | -1 | -1
SMILES | ZTA DNA inh | PP1 counter | EBNA-1 inhibitor | HCV NS3 hel inh | HCV core dimer | PP1 inh confirm | PP5 counter
Nc1nc(SCC(=O)Nc2ccc([N+](=O)[O-])cc2)[nH]c(=O)c1NC(=O)c1ccc(Br)cc1 | -16 | 19* | -5 | -6 | 2 | 23* | -3
Cc1c(-c2ccc(Cl)cc2)oc(=O)c2c(N)n(-c3ccccc3)nc12 | -18 | 23* | 8 | -1 | -2 | 28* | -3
Cc1ccccc1NC(=O)Cc1nc(COC(=O)c2ccc(S(C)(=O)=O)c([N+](=O)[O-])c2)cs1 | 14 | 2 | x | x | x | x | x
NC(=O)CC(NC(=O)c1ccccc1)c1ccc(N2CCN(c3ccc(F)cc3)CC2)c([N+](=O)[O-])c1 (stereo not given) | -15 | 18* | -2 | 1 | -19 | -52 | -3
Cc1c(CCC(=O)O)c(=O)oc2c(C)c(OCc3cc4c(cc3Cl)OCO4)ccc12 | -4 | 20* | -7 | 23 | 12 | 6 | -2
CCN(CC)CCNC(=O)C(=O)Nc1cc2c3c(c1)CCN3C(=O)CC2 | 5 | 18* | 11 | 12 | -9 | 1 | 4
CCc1nnc(NC(=O)c2ccc(S(=O)(=O)N(CCOC)CCOC)cc2)o1 | 10 | 4 | 1 | -4 | 1 | x | x
Cc1ccc(C(=O)Nc2nc(-c3ccccn3)cs2)cc1S(=O)(=O)N1CCOCC1 | -2 | 31* | x | x | x | 35* | -1
Cc1ccccc1OCCC(=O)OCC(=O)NC(=O)c1ccccc1 | -2 | 22* | -11 | x | 2 | -1 | -5
Clc1ccc(C2[C@H]3CN(Cc4cccnc4)[C@H](c4ccccc4)C34CC2(c2ccccc2)C4)cn1 (stereo not given in full) | 2 | 21* | 4 | x | 20 | 17* | 1
O=C(CCN1C(=O)/C(=C/C=C/c2ccccc2)SC1=S)Nc1ccccn1 | -9 | 1 | -2 | 19 | 32 | x | x
CCCN1C(=O)C2(C(C(=O)c3ccc(C)o3)=C(O)C(=O)N2CCCOC)c2ccccc21 (stereo not given) | -2 | -5 | -6 | 4 | 0 | x | x
CCOC(=O)c1cnc(-n2nc(C)cc2C)nc1NC1CCCCC1 | -1 | 55* | 5 | -5 | 18 | 54* | 1
COc1ccc2nc(N3C(=O)C(O)=C(C(=O)c4ccco4)C3c3ccccc3OC)sc2c1 (stereo not given) | -1 | 29* | 1 | 25 | -3 | 20* | -2
CC1CCCN(S(=O)(=O)CCNC(=O)c2ccccc2)C1 (stereo not given) | -1 | -4 | 5 | x | -12 | x | x
CCN(C(=O)CN1C(=O)S/C(=C\c2cccc(Cl)c2)C1=O)C1CCS(=O)(=O)C1 (stereo not given) | -34 | 2 | -3 | -1 | -9 | x | x
O=C(Nc1nc(-c2ccccn2)cs1)c1ccc(Br)s1 | 7 | 31* | 8 | 9 | 2 | 17* | -2
CCN(CC(=O)Nc1ccccc1OC)C(=O)CSCc1ccc(C)cc1 | 6 | 2 | x | x | x | x | x
Cc1ccc(-n2c(C)cc(C(=O)COC(=O)c3ccc[nH]c3=O)c2C)cc1C | 5 | 21* | -3 | 6 | -5 | 16* | -5
COCCN(CCOC)C(=O)CSc1ccc(S(=O)(=O)N2CCN(C)CC2)cn1 | 3 | -4 | x | x | x | x | x

Compound activity as filed in PubChem BioAssay.
